Source: ChEMBL document CHEMBL4265873, “Design and discovery of silybin analogues as antiproliferative compounds using a ring disjunctive - Based, natural product lead optimization approach” (Eur J Med Chem, 2017)
Activity calls are given as the source filed them. No cut-off for these calls is given here.

Key:
BT-20 = assay: Cytotoxicity in human BT20 cells assessed as reduction in cell viability incubated for 68 hrs by MTT assay; format: functional, cell-based; conditions: BT-20, 68 h
Method in brief: (§1)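 Cells were trypsinised and seeded at 5x10^3 cells/well. Compound was added at 0, 0.1, 0.3, 1, 3, 10, 30 and 100 µM for 68 h. MTT (4 mg/mL solution) was then added for 4 h, and the formazan was dissolved in DMSO. Absorbance read at 570 nm. IC50 was derived from % survival across the eight concentrations. Mean ± SD of three independent experiments, each in triplicate.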

PANC-1 = assay: Cytotoxicity in human PANC1 cells assessed as reduction in cell viability incubated for 68 hrs by MTT assay; format: functional, cell-based; conditions: PANC-1, 68 h; method in brief: as §1
HEK293 = assay: Cytotoxicity in HEK293 cells assessed as reduction in cell viability incubated for 68 hrs by MTT assay; format: cell-based; conditions: Homo sapiens, HEK293, 68 h; method in brief: as §1
CHO = assay: Cytotoxicity in CHO cells assessed as reduction in cell viability incubated for 68 hrs by MTT assay; format: cell-based; conditions: Cricetulus griseus; method in brief: as §1
[1] = Selectivity index, ratio of IC50 for cytotoxicity in human CRL1459 cells incubated for 68 hrs by MTT assay to IC50 for cytotoxicity in human OV2008 cells incubated for 68 hrs by MTT assay; format: toxicity, cell-based; conditions: CRL1459 cells versus OV2008 cells, read-out: Ratio IC50
[2] = Selectivity index, ratio of IC50 for cytotoxicity in HEK293 cells incubated for 68 hrs by MTT assay to IC50 for cytotoxicity in human OV2008 cells incubated for 68 hrs by MTT assay; format: toxicity, cell-based; conditions: HEK293 cells versus OV2008 cells, read-out: Ratio IC50
[3] = Selectivity index, ratio of IC50 for cytotoxicity in human CRL1459 cells incubated for 68 hrs by MTT assay to IC50 for cytotoxicity in human A2780 cells incubated for 68 hrs by MTT assay; format: toxicity, cell-based; conditions: CRL1459 cells versus A2780 cells, read-out: Ratio IC50
2008 [4] = assay: Inhibition of cell proliferation of human OV2008 cells at 1 to 8 uM incubated for 10 to 50 hrs; format: functional, cell-based
Method in brief: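 OV2008 or A2780 cells were seeded at low density (1x10^3 cells/well) and given 0, 2, 4 or 8 µM. Live-cell images were taken every 2 h for up to 48 h. Confluence at each time point was quantified with a confluence mask and plotted as timeline curves. Means ± SD of three independent experiments.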

2008 [5] = assay: Induction of apoptosis in human OV2008 cells assessed as apoptosis cells level at 2 uM incubated for 12 hrs by Alexa Fluor 488 annexin V and mito-tracker red CMXRos dye staining based flow cytometry (reference value: 19.6%); format: functional
Method in brief: (§2)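 Cells in complete medium were treated with 0, 2 or 4 µM for 12 h, then trypsinised. They were stained with MitoTracker Red (4 µL of 10 µM working solution per 1 mL of cells) for 30 min at 37 °C under 5% CO2. Cells were then resuspended in annexin-binding buffer with Alexa Fluor 488 annexin V for 15 min. Flow cytometry emission read at 530 and 585 nm. Two independent experiments, each in triplicate.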

2008 [6] = assay: Induction of apoptosis in human OV2008 cells assessed as apoptosis cells level at 4 uM incubated for 12 hrs by Alexa Fluor 488 annexin V and mito-tracker red CMXRos dye staining based flow cytometry (reference value: 19.6%); format: functional; method in brief: as §2
2008 [7] = assay: Reduction in mitochondrial potential in human OV2008 cells at 2 uM incubated for 12 hrs by Alexa Fluor 488 annexin V and mito-tracker red CMXRos dye staining based flow cytometry; format: functional, cell-based; method in brief: as §2
2008 [8] = assay: Induction of cell cycle arrest in human OV2008 cells assessed as increase in cell accumulation at subG1 phase at 2 to 4 uM incubated for 12 hrs by propidium iodide staining based flow cytometry; format: functional
Method in brief: (§3)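 OV2008 cells were plated at 1x10^6 cells/well and incubated with 0, 2 or 4 µM for 12 h. Cells were trypsinised, washed and resuspended in ice-cold PBS, then stained with propidium iodide for at least 15 min. Phase distribution was measured by flow cytometry. Means ± SD of three independent experiments in triplicate.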

2008 [9] = assay: Induction of cell cycle arrest in human OV2008 cells assessed as cell accumulation at S phase at 2 uM incubated for 12 hrs by propidium iodide staining based flow cytometry (reference value: 5.2%); format: functional; method in brief: as §3
2008 [10] = assay: Induction of cell cycle arrest in human OV2008 cells assessed as cell accumulation at subG1 phase at 4 uM incubated for 12 hrs by propidium iodide staining based flow cytometry (reference value: 11.3%); format: functional; method in brief: as §3
Homo sapiens = species: Homo sapiens; assay: Inhibition of tubulin alpha in human OV2008 cells assessed as induction of disturbance in cellular microtubule shape and integrity at 2 to 4 uM after overnight incubation by immunofluorescence analysis; format: cell-based
OV2008 (Homo sapiens) = assay: Induction of cell cycle arrest in human OV2008 cells assessed as increase in cell accumulation at subG1 phase at 2 to 4 uM incubated for 12 hrs by propidium iodide staining based flow cytometry

## O=C(/C=C/c1cccc(OCc2ccccc2)c1)c1ccc(O)cc1
BT-20
  IC50: 5.1 µM
PANC-1
  IC50: 2.6 µM
HEK293
  IC50: 5.4 µM
CHO
  IC50: 8.1 µM
[1]
  selectivity ratio at 68 h: 6 to 30
[2]
  selectivity ratio at 68 h: 6 to 30
[3]
  selectivity ratio at 68 h: 6 to 30
2008 [4]
  inhibition: Active
2008 [5]
  Activity: 38.1%
2008 [6]
  Activity: 42.5%
2008 [7]
  Activity: Active
2008 [8]
  Activity: Dose-dependent effect
2008 [9]
  Activity: 4.4%
2008 [10]
  Activity: 33.9%
Homo sapiens
  inhibition: Active
OV2008 (Homo sapiens)
  Activity: Dose-dependent effect
